Active and inactive are the calls of the source. The rule behind the calls is not given here.
Key:
LNCaP [1] = experiment: Cytotoxicity against human LNCAP cells assessed as reduction in cell viability up to 5 uM after 72 hrs by CellTiter96 AQueous one solution cell proliferation assay; format: functional, cell-based
In short: (§1)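 Cells in RPMI with 5% fetal calf serum, glutamine, nonessential amino acids, pyruvate, HEPES, 2-mercaptoethanol and antibiotics. Seeded at 10 000 (LNCaP) or 5000 (others) and grown overnight at 37 °C, then exposed to compound in DMSO, triplicate wells, 72 h. Read by MTS at 490 nm after 2 h. % cytotoxicity = (A medium − A treatment)/A medium × 100.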

CWR22R [2] = experiment: Cytotoxicity against human 22Rv1 cells assessed as reduction in cell viability up to 5 uM after 72 hrs by CellTiter96 AQueous one solution cell proliferation assay; format: functional, cell-based; in short: as §1
ACHN [3] = experiment: Cytotoxicity against human ACHN cells assessed as reduction in cell viability up to 5 uM after 72 hrs by CellTiter96 AQueous one solution cell proliferation assay; format: functional, cell-based; in short: as §1
M14 [4] = experiment: Cytotoxicity against human M14 cells assessed as reduction in cell viability up to 5 uM after 72 hrs by CellTiter96 AQueous one solution cell proliferation assay; format: functional, cell-based
In short: (§2)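 Melanoma cells in DMEM-based medium (5% fetal calf serum, glutamine, nonessential amino acids, pyruvate, HEPES, 2-mercaptoethanol, antibiotics). 5000 cells were grown overnight at 37 °C, then exposed to compound in DMSO in triplicate wells for 72 h. MTS absorbance at 490 nm after 2 h. % cytotoxicity = (A medium − A treatment)/A medium × 100.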

SK-MEL-28 [5] = experiment: Cytotoxicity against human SK-MEL-28 cells assessed as reduction in cell viability up to 5 uM after 72 hrs by CellTiter96 AQueous one solution cell proliferation assay; format: functional, cell-based; in short: as §2
HFF [6] = experiment: Cytotoxicity against HFF cells assessed as reduction in cell viability up to 5 uM after 72 hrs by CellTiter96 AQueous one solution cell proliferation assay; format: cell-based; settings: human; in short: as §1
LNCaP [7] = experiment: Cytotoxicity against human LNCAP cells assessed as reduction in cell viability after 72 hrs by CellTiter96 AQueous one solution cell proliferation assay; format: functional, cell-based
In short: (§3)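 MTS viability in RPMI with 5% fetal calf serum, 2.0 mM L-glutamine, nonessential amino acids, 1.0 mM pyruvate, penicillin/streptomycin, 10 mM HEPES and 2-mercaptoethanol. Cells were seeded at 10 000 (LNCaP) or 5000 (others) and grown overnight at 37 °C. Serial dilutions in DMSO went into triplicate wells for 72 h. MTS was read at 490 nm after 2 h. IC50 ± SD from dose–response curves, at least three independent experiments.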

CWR22R [8] = experiment: Cytotoxicity against human 22Rv1 cells assessed as reduction in cell viability after 72 hrs by CellTiter96 AQueous one solution cell proliferation assay; format: functional, cell-based; settings: 22Rv1, 72 h; in short: as §3
ACHN [9] = experiment: Cytotoxicity against human ACHN cells assessed as reduction in cell viability after 72 hrs by CellTiter96 AQueous one solution cell proliferation assay; format: functional, cell-based; in short: as §3
M14 [10] = experiment: Cytotoxicity against human M14 cells assessed as reduction in cell viability after 72 hrs by CellTiter96 AQueous one solution cell proliferation assay; format: functional, cell-based; settings: M14, 72 h
In short: (§4)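 MTS viability in DMEM with 5% fetal calf serum, 2.0 mM L-glutamine, nonessential amino acids, 1.0 mM pyruvate, penicillin/streptomycin, 10 mM HEPES and 2-mercaptoethanol. 5000 cells were grown overnight at 37 °C. Serial DMSO dilutions went into triplicate wells for 72 h. MTS absorbance was read at 490 nm after 2 h. IC50 ± SD from at least three independent dose–response experiments.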

SK-MEL-28 [11] = experiment: Cytotoxicity against human SK-MEL-28 cells assessed as reduction in cell viability after 72 hrs by CellTiter96 AQueous one solution cell proliferation assay; format: functional, cell-based; settings: SK-MEL-28, 72 h; in short: as §4
HFF [12] = experiment: Cytotoxicity against HFF cells assessed as reduction in cell viability after 72 hrs by CellTiter96 AQueous one solution cell proliferation assay; format: cell-based; settings: Homo sapiens; in short: as §3

SMILES	Activity (LNCaP [1])	Activity (CWR22R [2])	Activity (ACHN [3])	Activity (M14 [4])	Activity (SK-MEL-28 [5])	Activity (HFF [6])	IC50 (LNCaP [7])	IC50 (CWR22R [8])	IC50 (ACHN [9])	IC50 (M14 [10])	IC50 (SK-MEL-28 [11])	IC50 (HFF [12])
C[C@H]1C(=O)OC[C@H]1C[C@@H](O)[C@](C)(O)[C@]1(O)CC[C@@]2(O)[C@@H]3C[C@H]4O[C@]45CC=CC(=O)[C@]5(C)[C@H]3CC[C@]12C	inactive	inactive	inactive	inactive	inactive	Non-Toxic	–	–	–	–	–	–
C[C@H]1C(=O)OC[C@H]1C[C@@H](O)[C@](C)(O)[C@H]1CC[C@@]2(O)[C@@H]3CC=C4CC=CC(=O)[C@]4(C)[C@H]3CC[C@]12C	inactive	inactive	inactive	inactive	inactive	Non-Toxic	–	–	–	–	–	–
CC1=C(C)C(=O)O[C@@H]([C@](C)(O)[C@]2(O)CC[C@@]3(O)[C@@H]4C[C@@H](O)[C@@]5(O)CC=CC(=O)[C@]5(C)[C@H]4CC[C@]23C)C1	inactive	inactive	inactive	inactive	inactive	Non-Toxic	–	–	–	–	–	–
CC1=C(C)C(=O)O[C@@H]([C@](C)(O)[C@]2(O)CC[C@@]3(O)[C@@H]4[C@@H](O)C=C5C=CCC(=O)[C@]5(C)[C@H]4CC[C@]23C)C1	–	–	–	–	–	–	940 nM	990 nM	> 2000 nM	> 2000 nM	> 2000 nM	> 2000 nM
C[C@H]1C(=O)OC[C@H]1C[C@@H](O)[C@](C)(O)[C@]1(O)CC[C@@]2(O)[C@@H]3CC=C4CC=CC(=O)[C@]4(C)[C@H]3CC[C@]12C	inactive	inactive	inactive	inactive	inactive	Non-Toxic	–	–	–	–	–	–
COc1cccc2c1C(=O)c1c(O)c3c(c(O)c1C2=O)C[C@@](O)(C(=O)CO)C[C@@H]3O[C@H]1C[C@H](N)[C@H](O)[C@H](C)O1 [DOXORUBICIN]	–	–	–	–	–	–	20 nM	20 nM	20 nM	90 nM	250 nM	–
CO[C@]12CC=CC(=O)[C@]1(C)[C@H]1CC[C@]3(C)[C@](O)([C@@](C)(O)[C@H]4CC(C)=C(C)C(=O)O4)CC[C@@]3(O)[C@@H]1C[C@H]2O	inactive	inactive	inactive	inactive	inactive	Non-Toxic	–	–	–	–	–	–
C[C@H]1C(=O)OC[C@H]1C[C@@H](O)[C@](C)(O)C1=CC[C@H]2[C@@H]3C[C@H]4O[C@]45CC=CC(=O)[C@]5(C)[C@H]3CC[C@]12C	inactive	inactive	inactive	inactive	inactive	Non-Toxic	–	–	–	–	–	–
CC1=C(C)C(=O)O[C@@H]([C@](C)(O)C2=CC[C@@]3(O)[C@@H]4C[C@H]5O[C@]56CC=CC(=O)[C@]6(C)[C@H]4CC[C@]23C)C1	inactive	inactive	inactive	inactive	inactive	Non-Toxic	–	–	–	–	–	–
CC1=C(C)C(=O)O[C@@H]([C@](C)(O)[C@]2(O)CC[C@@]3(O)[C@@H]4C[C@H](Cl)[C@]5(O)CC=CC(=O)[C@]5(C)[C@H]4CC[C@]23C)C1	inactive	inactive	inactive	inactive	inactive	Non-Toxic	–	–	–	–	–	–
C[C@H]1C(=O)OC[C@H]1C[C@@H](O)[C@](C)(O)[C@]1(O)CC[C@@]2(O)[C@@H]3CC=C4C=CCC(=O)[C@]4(C)[C@H]3CC[C@]12C	inactive	inactive	inactive	inactive	inactive	Non-Toxic	–	–	–	–	–	–

Reference: ChEMBL document CHEMBL4190220, “Withanolides from Aeroponically Grown Physalis peruviana and Their Selective Cytotoxicity to Prostate Cancer and Renal Carcinoma Cells” (J Nat Prod, 2017)
